{"source": "the RNAGym collection of RNA variant scans (doi:10.1126/science.aae0568)", "parents": {"B1": {"name": "tRNA (parent)", "chain": "GUUCCGUUGGCGUAAUGGUAACGCGUCUCCCUCCUAAGGAGAAGACUGCGGGUUCGAGUCCCGUACGGAACG"}}, "note": "Fewer inactive variants are shown than the library holds.", "data": [{"variants_of": "B1", "assay": "yeast fitness relative to wild type (ratio to wild type); higher = fitter; tRNA-Arg(CCU), competitive growth, 37 C, YPD", "how_it_was_run": "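Variants of the tRNA-Arg(CCU) gene, chemically synthesised with a 3% per-site mutation rate at 69 sites, were placed at the native genomic locus in Saccharomyces cerevisiae. The pooled strains were competed in YPD at 37°C for 24 hours in six parallel replicates. Gene amplicons from the start population and from each end population were read by 100-nucleotide paired-end sequencing. Darwinian fitness relative to wild type came from changes in genotype frequencies; genotypes needed ≥ 100 starting reads, and estimates < 0.5 were set to 0.5.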", "values": [{"variant": "GUUCCGUUGGCGUAAUGGUAACGUGUCUGCCUCCUAAGGAGACGACUGCGGGUUGGAGUCCCGUACGAAACG", "note": "[C24U C29G A43C C55G G68A]", "yeast fitness": "≤ 0.5"}, {"variant": "GUUCCGUUGGCGUAAUGGUAACGUGUAUCUCUCCUAAGGAGAAGAGUGCGGGUUCGAGUCCCGUACGGAACG", "note": "[C24U C27A C30U C46G]", "yeast fitness": "≤ 0.5"}, {"variant": "GUUCCGUUGGCGUAAUGGUAACGUGUCUCCCUCCUAAGGAGAAGUCUGCGGGUUCGAGUCCCGUGCGGAACG", "note": "[C24U A45U A65G]", "yeast fitness": 0.623}, {"variant": "GUUCCGUUGGCGUAAUGGUAACGUGUCUACCUCCUAAGGAGAAGACUGCGGGUUCGAGUCCCGUACGGAACG", "note": "[C24U C29A]", "yeast fitness": 0.656}, {"variant": "GUUCCGUUGGCGUAAUGGUAACGUGUCUUCCUCCUAAGGAGAAGACUGCGGGUUCGAGUCCCGUACGGAACG", "note": "[C24U C29U]", "yeast fitness": 0.859}, {"variant": "GUUCCGUUGGCGUAAUGGUAACGUGUCUCACUCCCAAGGAGAAGACUGCGGGUUCGAGCCCCAUACGGAACG", "note": "[C24U C30A U35C U59C G63A]", "yeast fitness": "≤ 0.5"}, {"variant": "GUUCCGUUGGCGUAAUGGUAACGUGUUUCCCUCCUAAGGGGAAAACUGCGGGUUCGAGUCCCGUACGGAACG", "note": "[C24U C27U A40G G44A]", "yeast fitness": "≤ 0.5"}, {"variant": "GUUCCGUUGGCGUAAUGGUAACGUGUCUCCCUCCUAAGGCGAAGACUGCGGCUUCGAGUCCCGUACAGAACG", "note": "[C24U A40C G52C G67A]", "yeast fitness": "≤ 0.5"}, {"variant": "GUUCCGUUGGCGUAAUGGUAACGUGUCUUCCUCCUCAGGAGUAGACUGCGGGUUCGAGUCCCGUAAGGAACG", "note": "[C24U C29U A36C A42U C66A]", "yeast fitness": "≤ 0.5"}, {"variant": "GUUCCGUUGGCGUAAUGGUAACGUGUUUCCCUCCUAAGCAGAAGACUGCGGGUUCGAGUCCCGUACGGAACG", "note": "[C24U C27U G39C]", "yeast fitness": "≤ 0.5"}, {"variant": "GUUCCGUUGGCGUAAUGGUAACGUGUCUCCCUCCUAAGGAGAUGACGGCGGGUUCGAGUCCCGUACGGAACG", "note": "[C24U A43U U47G]", "yeast fitness": "≤ 0.5"}, {"variant": "GUUCCGUUGGCGUAAUGGUAACGUGUUUGCCUCCUAACGAGCAGACUGCGGGUUCGAGUCCCGUACGGAACG", "note": "[C24U C27U C29G G38C A42C]", "yeast fitness": 0.577}, {"variant": "GUUCCGUUGGCGUAAUGGUAACGUGUCUCCCUCCUAAGGUGAAGACUGCGGGUUCGAGUCCCGUACGUACCG", "note": "[C24U A40U G68U A70C]", "yeast fitness": "≤ 0.5"}, {"variant": "GUUCCGUUGGCGUAAUGGUAACGUGUCUCCGACCUAAGGAGACGACUGCGGGUUCGAGUCCCGUACGGAACG", "note": "[C24U C31G U32A A43C]", "yeast fitness": "≤ 0.5"}, {"variant": "GUUCCGUUGGCGUAAUGGUAACGUGUCUCCCUCCUAGGGAGAGGACUGAGGGUUCGAGUCCCGUACGGAACG", "note": "[C24U A37G A43G C49A]", "yeast fitness": "≤ 0.5"}, {"variant": "GUUCCGUUGGCGUAAUGGUAACGUGUCUCCCUCCUAAGGAGAAGACUGCGGGUUCGAGUCCCGUACGGAGCG", "note": "[C24U A70G]", "yeast fitness": 0.887}, {"variant": "GUUCCGUUGGCGUAAUGGUAACGUGUUUCCCUCCUAAGGGGAAGACUGCGGGUUCGAGUCCCGUACGGAACG", "note": "[C24U C27U A40G]", "yeast fitness": 0.563}, {"variant": "GUUCCGUUGGCGUAAUGGUAACGUGUAUCUCUCCUAAGGAGAAGACUGCGGGUUCGAGUCCCGUACGCAACG", "note": "[C24U C27A C30U G68C]", "yeast fitness": "≤ 0.5"}, {"variant": "GUUCCGUUGGCGUAAUGGUAACGUGUCUCCAUAUUAAGGAGAAGAAUGCGGGUUCGAGUCCCGUACGGCACG", "note": "[C24U C31A C33A C34U C46A A69C]", "yeast fitness": 0.546}, {"variant": "GUUCCGUUGGCGUAAUGGUAACGUGUCUUCCUCCUAAGGAGAAGACUGCGUGUUCGAGUCCCGUACGGAACG", "note": "[C24U C29U G51U]", "yeast fitness": "≤ 0.5"}, {"variant": "GUUCCGUUGGCGUAAUGGUAACGUGUCUACCUCCUAAGGGGAAGACUGCGGGUUCGAGUCCCGUACGGAACG", "note": "[C24U C29A A40G]", "yeast fitness": 0.514}, {"variant": "GUUCCGUUGGCGUAAUGGUAACGUGUUUCCCUCCUAAGGAGAAGACUGCGGGUUCGAGUCCCGUACGGAACG", "note": "[C24U C27U]", "yeast fitness": 0.972}, {"variant": "GUUCCGUUGGCGUAAUGGUAACGUGUGUCCCUCCUAAGGAGAAGACUGCGGGUUCGAGUCCCGUACGGAACG", "note": "[C24U C27G]", "yeast fitness": 0.602}, {"variant": "GUUCCGUUGGCGUAAUGGUAACGUGUCUCCCUCCUAAGGAGUCGACUGCGGGUUCGCGUACCGUACGGAACG", "note": "[C24U A42U A43C A57C C60A]", "yeast fitness": 0.637}, {"variant": "GUUCCGUUGGCGUAAUGGUAACGUGUCUCCGUCCUAAGGAGAAGACUGCGGGUCCGAGUCCGGUACGGAACG", "note": "[C24U C31G U54C C62G]", "yeast fitness": "≤ 0.5"}, {"variant": "GUUCCGUUGGCGUAAUGGUAACGUGUCUCCCUCCUAAGGAGAAGACUGCGGGUUCGGGUCCCGUUCGGAACG", "note": "[C24U A57G A65U]", "yeast fitness": 0.513}, {"variant": "GUUCCGUUGGCGUAAUGGUAACGUGUCUCCCUCCUAAGGAGAAGCCUGGGGGUUCGAGUCCCGUACGGCACG", "note": "[C24U A45C C49G A69C]", "yeast fitness": "≤ 0.5"}, {"variant": "GUUCCGUUGGCGUAAUGGUAACGUGUUUCCCUCCUAAGGAGAAGACAGCGGGUUCGGGUCCCGUACGGAGCG", "note": "[C24U C27U U47A A57G A70G]", "yeast fitness": "≤ 0.5"}, {"variant": "GUUCCGUUGGCGUAAUGGUAACGUGUCUCCCUCCUAAGGAGAUGACUGUGGGUUCGAGUCCCGUAUGGAACG", "note": "[C24U A43U C49U C66U]", "yeast fitness": 0.576}, {"variant": "GUUCCGUUGGCGUAAUGGUAACGUGUCUCCCUCCUAAGGAGAAGGGUGCGGGUUGGAGUCCCGUACGGCACG", "note": "[C24U A45G C46G C55G A69C]", "yeast fitness": "≤ 0.5"}, {"variant": "GUUCCGUUGGCGUAAUGGUAACGUGUCUCCCUCCUAAGGAGGAGACUGGGGGUUCGAGUCGCGUACGGAACG", "note": "[C24U A42G C49G C61G]", "yeast fitness": 0.627}, {"variant": "GUUCCGUUGGCGUAAUGGUAACGUGUCUCCCUCCUAAGGAGAAGACUGCGGGUUCGGGUCCCGUACGGAACG", "note": "[C24U A57G]", "yeast fitness": 0.809}, {"variant": "GUUCCGUUGGCGUAAUGGUAACGUGUCUCCAUAUUAAGGAGAAGAAUGCGGGUUCGAGUCCUGUACAGAACG", "note": "[C24U C31A C33A C34U C46A C62U G67A]", "yeast fitness": "≤ 0.5"}, {"variant": "GUUCCGUUGGCGUAAUGGUAACGUGUCUCCCUCCUAAGGAGAAGCCUGCGGGUUCGAGUCCCGUACAGAUCG", "note": "[C24U A45C G67A A70U]", "yeast fitness": "≤ 0.5"}, {"variant": "GUUCCGUUGGCGUAAUGGUAACGUGUCUCCCUCCUAAGGCGAAGACUGCGGGUUCGAGUCCCGUACGCAACG", "note": "[C24U A40C G68C]", "yeast fitness": 0.502}, {"variant": "GUUCCGUUGGCGUAAUGGUAACGUGUGUCCCUCCUAAGGAGAAGACUGCGGGUUCGAGUCCCAUACGGAACG", "note": "[C24U C27G G63A]", "yeast fitness": 0.536}, {"variant": "GUUCCGUUGGCGUAAUGGUAACGUGUCUCACUCCUAAGGAGAAGACUGCAGGUUCGAGUCCCGUACGGAACG", "note": "[C24U C30A G50A]", "yeast fitness": 0.587}]}]}
